From ChEMBL document CHEMBL4138242, “Synthesis and antibacterial evaluation of novel cationic chalcone derivatives possessing broad spectrum antibacterial activity” (Eur J Med Chem, 2018)
The source made the active and inactive calls. No cut-off for these calls is given here.

What was measured:
[1] = test system: Salmonella enterica; experiment: Antibacterial activity against Salmonella enterica ATCC 13076 after 16 to 20 hrs by broth microdilution method; type: functional
In short: (§1)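 Broth microdilution per CLSI. Bacteria grown 4-6 h (about 10⁸ CFU/mL), then diluted to about 10⁶ CFU/mL. Medium: Mueller-Hinton broth, except Luria-Bertani broth for E. coli. Compounds in sterile water, twofold series 256-0.5 µg/mL, mixed 1:1 with inoculum, 37 °C for 16-20 h. MIC is the lowest concentration without visible growth. Duplicate wells; experiment repeated at least twice.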

[2] = Hemolytic activity in sheep RBC after 1 hr; type: ADME, cell-based, Ovis aries, Erythrocyte; conditions: sheep red blood cells (erythrocytes)
In short: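 Sheep red blood cells (150 µL suspension) mixed with 50 µL of compound dilutions (5120-10 µg/mL), 1 h at 37 °C, then centrifuged. Supernatant read at 540 nm. Percent hemolysis calculated relative to RBC-only control (0%) and 0.1% Triton X-100 (100%).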

[3] = test system: Staphylococcus aureus; experiment: Antibacterial activity against Staphylococcus aureus ATCC 29213 after 16 to 20 hrs by broth microdilution method; type: functional; in short: as §1
[4] = test system: Escherichia coli; experiment: Antibacterial activity against Escherichia coli ATCC 25922 after 16 to 20 hrs by broth microdilution method; type: functional; in short: as §1
[5] = test system: Enterococcus faecalis; experiment: Antibacterial activity against Enterococcus faecalis ATCC 29212 after 16 to 20 hrs by broth microdilution method; type: functional; in short: as §1
[6] = test system: Staphylococcus aureus; experiment: Induction of inner membrane permeabilization in Staphylococcus aureus ATCC 29213 at 10 to 20 ug/ml measured every 2 mins for 12 mins by propidium iodide staining-based fluorescence assay; type: functional, organism-based
In short: (§2)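 Mid-log cells (~10⁸ CFU/mL) were suspended in PBS (S. aureus) or HEPES/glucose/KCl (E. coli). They were preincubated with propidium iodide for 30 min (S. aureus) or 40 min (E. coli), and baseline fluorescence was read for 8 min. Compound was added to 20 µg/mL final, and fluorescence (ex 535/em 617 nm) was read every 2 min for 12 min.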

[7] = test system: Staphylococcus aureus; experiment: Induction of cytoplasmic membrane depolarization in Staphylococcus aureus ATCC 29213 at 10 to 20 ug/ml measured every 2 mins for 12 mins by DiSC35 dye-based fluorescence assay; type: functional, organism-based
In short: (§3)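 Mid-log cells (~10⁸ CFU/mL) were suspended in PBS (S. aureus) or HEPES/glucose/KCl with EDTA (E. coli). They were preloaded with DiSC3(5) for 30 min (S. aureus) or 40 min (E. coli), and baseline fluorescence was read for 8 min. Compound was added to 20 µg/mL final, and fluorescence (ex 622/em 670 nm) was read every 2 min for 12 min. Water served as control.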

[8] = test system: Escherichia coli; experiment: Induction of inner membrane permeabilization in Escherichia coli ATCC 25922 at 10 to 20 ug/ml measured every 2 mins for 12 mins by propidium iodide staining-based fluorescence assay; type: functional, organism-based; in short: as §2
[9] = test system: Escherichia coli; experiment: Induction of cytoplasmic membrane depolarization in Escherichia coli ATCC 25922 at 10 to 20 ug/ml measured every 2 mins for 12 mins by DiSC35 dye-based fluorescence assay; type: functional, organism-based; in short: as §3

## CCCC[N+](C)(C)CC(=O)Nc1ccc(C(=O)/C=C/c2ccncc2)cc1.[Cl-]
[1]
  MIC: > 128 µg/mL
[2]
  HC50 at 1 h: > 500 µg/mL
[3]
  MIC: 128 µg/mL
[4]
  MIC: > 128 µg/mL
[5]
  MIC: 128 µg/mL

## CCCCCCCC[N+](C)(C)CC(=O)Nc1ccc(C(=O)/C=C/c2ncccc2F)cc1.[Cl-]
[1]
  MIC: 16 µg/mL
[2]
  HC50 at 1 h: 83 µg/mL
[3]
  MIC: 2 µg/mL
[4]
  MIC: 8 µg/mL
[5]
  MIC: 8 µg/mL

## CCCC[N+](C)(C)CC(=O)Nc1ccc(C(=O)/C=C/c2ccccc2F)cc1.[Cl-]
[1]
  MIC: 128 µg/mL
[2]
  HC50 at 1 h: 262 µg/mL
[3]
  MIC: 16 µg/mL
[4]
  MIC: 64 µg/mL
[5]
  MIC: 16 µg/mL

## CCCCCCCC[N+](C)(C)CC(=O)Nc1ccc(C(=O)/C=C/c2cccnc2)cc1.[Cl-]
[1]
  MIC: 32 µg/mL
[2]
  HC50 at 1 h: 127 µg/mL
[3]
  MIC: 4 µg/mL
[4]
  MIC: 16 µg/mL
[5]
  MIC: 8 µg/mL

## CCCCCCCC[N+](C)(C)CC(=O)Nc1ccc(C(=O)/C=C/c2ccc(C(C)(C)C)cc2)cc1.[Cl-]
[1]
  MIC: 16 µg/mL
[2]
  HC50 at 1 h: 284 µg/mL
[3]
  MIC: 2 µg/mL
[4]
  MIC: 16 µg/mL
[5]
  MIC: 4 µg/mL

## CCCCCCCC[N+](C)(C)CC(=O)Nc1ccc(C(=O)/C=C/c2cccc(F)c2F)cc1.[Cl-]
[6]
  Activity: Active
[1]
  MIC: 8 µg/mL
[7]
  Activity: Active
[2]
  HC50 at 1 h: 56 µg/mL
[8]
  Activity: Active
[3]
  MIC: 0.5 µg/mL
[4]
  MIC: 2 µg/mL
[5]
  MIC: 2 µg/mL
[9]
  Activity: Active

## CCCCCCCC[N+](C)(C)CC(=O)Nc1ccc(C(=O)/C=C/c2cccc(Br)n2)cc1.[Cl-]
[1]
  MIC: 32 µg/mL
[2]
  HC50 at 1 h: 363 µg/mL
[3]
  MIC: 4 µg/mL
[4]
  MIC: 16 µg/mL
[5]
  MIC: 8 µg/mL

## CCCC[N+](C)(C)CC(=O)Nc1ccc(C(=O)/C=C/c2cccs2)cc1.[Cl-]
[1]
  MIC: 128 µg/mL
[2]
  HC50 at 1 h: 360 µg/mL
[3]
  MIC: 32 µg/mL
[4]
  MIC: 64 µg/mL
[5]
  MIC: 32 µg/mL

## CCCCCCCC[N+](C)(C)CC(=O)Nc1ccc(C(=O)/C=C/c2cc([N+](=O)[O-])ccc2OCC)cc1.[Cl-]
[1]
  MIC: > 128 µg/mL
[2]
  HC50 at 1 h: 102 µg/mL
[3]
  MIC: 8 µg/mL
[4]
  MIC: > 128 µg/mL
[5]
  MIC: 2 µg/mL

## CCCCCCCCCCCCCCCCCC[N+](C)(C)CC(=O)Nc1ccc(C(=O)/C=C/c2ccccc2F)cc1.[Cl-]
[1]
  MIC: > 128 µg/mL
[2]
  HC50 at 1 h: 444 µg/mL
[3]
  MIC: > 128 µg/mL
[4]
  MIC: > 128 µg/mL
[5]
  MIC: > 128 µg/mL
